Active and inactive are the calls of the source. No cut-off for these calls is given here. Square brackets hold non-standard residues; d marks the D form. Peptide text beside a SMILES is read from it. * marks the point of attachment. Phe(4-NO2) = N[C@@H](Cc1ccc([N+](=O)[O-])cc1)C(=O)O; Phe(4-CF3) = N[C@@H](Cc1ccc(C(F)(F)F)cc1)C(=O)O; Bpa = N[C@@H](Cc1ccc(C(=O)c2ccccc2)cc1)C(=O)O; Phe(4-Br) = N[C@@H](Cc1ccc(Br)cc1)C(=O)O; Phe(3-F) = N[C@@H](Cc1cccc(F)c1)C(=O)O; Phe(4-F) = N[C@@H](Cc1ccc(F)cc1)C(=O)O; 1Nal = N[C@@H](Cc1cccc2ccccc12)C(=O)O; Bta = N[C@@H](Cc1csc2ccccc12)C(=O)O; Acetyl(2-thienyl) = O=C(Cc1cccs1)*
How the values were obtained:
[1] = target: Neuromedin-U receptor 2 (Homo sapiens) (UniProt Q9GZQ4); test: Agonist activity at human NMUR2 expressed in CHO cells assessed as induction of Ca2+ flux at 10 nM after 18 hrs by Fluo-4 AM dye based FLIPR assay relative to NMU; type: functional, cell-based
In short: (§1)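 Human NMUR1 or NMUR2 stably expressed in CHO cells was assayed by Fluo-4 AM (4 μM, 40 min) FLIPR calcium flux, with cells seeded 18 h before. Peptides were tested at single concentrations of 0.1, 10 or 100 nM. Maximal response is expressed as % of hNMU at 1000 nM (=100%).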

[2] = target: T1, Neuromedin-U receptor 1 (Homo sapiens) (UniProt Q9HB89); test: Agonist activity at human NMUR1 expressed in CHO cells assessed as induction of Ca2+ flux at 0.1 to 10 nM after 18 hrs by Fluo-4 AM dye based FLIPR assay relative to NMU; type: functional, cell-based; in short: as §1
T1 sequence (whole entry): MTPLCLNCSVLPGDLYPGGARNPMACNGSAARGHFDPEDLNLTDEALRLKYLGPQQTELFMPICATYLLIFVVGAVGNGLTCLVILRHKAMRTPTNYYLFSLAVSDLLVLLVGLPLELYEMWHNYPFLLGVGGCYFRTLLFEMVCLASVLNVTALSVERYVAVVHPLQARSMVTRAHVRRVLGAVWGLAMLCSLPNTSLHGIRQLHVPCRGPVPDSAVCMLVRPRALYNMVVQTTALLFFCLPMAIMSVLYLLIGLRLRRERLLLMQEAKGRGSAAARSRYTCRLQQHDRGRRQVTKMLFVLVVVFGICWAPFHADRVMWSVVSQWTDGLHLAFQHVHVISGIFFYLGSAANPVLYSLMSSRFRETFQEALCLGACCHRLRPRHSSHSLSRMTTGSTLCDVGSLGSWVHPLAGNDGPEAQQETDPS

[3] = target: Neuromedin-U receptor 2 (Homo sapiens) (UniProt Q9GZQ4); test: Agonist activity at human NMUR2 expressed in CHO cells assessed as induction of Ca2+ flux at 0.1 to 10 nM after 18 hrs by Fluo-4 AM dye based FLIPR assay relative to NMU; type: functional, cell-based; in short: as §1
[4] = target: T1, Neuromedin-U receptor 1 (Homo sapiens); test: Agonist activity at human NMUR1 expressed in CHO cells assessed as induction of Ca2+ flux at 0.1 nM after 18 hrs by Fluo-4 AM dye based FLIPR assay relative to NMU; type: functional, cell-based; in short: as §1
[5] = MRT in Wistar rat at 1 mg, iv by LC/MS analysis; type: ADME, organism-based; settings: in vivo
[6] = Clearance in Wistar rat at 1 mg, iv up to 240 mins by LC/MS analysis; type: ADME, organism-based; settings: in vivo
[7] = AUC in Wistar rat at 1 mg, iv up to 240 mins by LC/MS analysis; type: ADME, organism-based; set-up: dose 1 mg, time < 4 hr, route intravenous; settings: in vivo

Chain of Neuromedin-U receptor 2 (Homo sapiens) (Q9GZQ4 whole entry): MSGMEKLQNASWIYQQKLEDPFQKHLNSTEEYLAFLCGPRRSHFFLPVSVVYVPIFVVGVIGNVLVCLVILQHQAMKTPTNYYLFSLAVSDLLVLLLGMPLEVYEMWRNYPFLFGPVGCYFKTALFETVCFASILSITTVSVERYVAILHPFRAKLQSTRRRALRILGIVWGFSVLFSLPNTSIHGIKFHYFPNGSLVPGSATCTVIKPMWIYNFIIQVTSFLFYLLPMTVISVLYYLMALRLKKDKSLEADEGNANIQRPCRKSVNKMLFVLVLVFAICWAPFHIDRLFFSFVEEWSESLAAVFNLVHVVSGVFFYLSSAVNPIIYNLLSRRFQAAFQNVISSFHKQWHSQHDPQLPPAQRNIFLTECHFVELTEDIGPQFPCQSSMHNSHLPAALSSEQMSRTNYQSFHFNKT

| Activity [1] | Activity [2] | SMILES | further results |
| --- | --- | --- | --- |
| inactive |  | N=C(N)NCCC[C@H](NC(=O)[C@@H]1CCCN1C(=O)[C@H](CCCNC(=N)N)NC(=O)[C@H](Cc1ccc([N+](=O)[O-])cc1)NC(=O)[C@H](Cc1c[nH]c2ccccc12)NC(=O)Cc1cccs1)C(=O)N[C@@H](CC(N)=O)C(N)=O ({Acetyl(2-thienyl)}-W[Phe(4-NO2)]RPRN-NH2) |  |
| inactive |  | N=C(N)NCCC[C@H](NC(=O)[C@@H]1CCCN1C(=O)[C@H](CCCNC(=N)N)NC(=O)[C@H](Cc1ccc(Br)cc1)NC(=O)[C@H](Cc1c[nH]c2ccccc12)NC(=O)Cc1cccs1)C(=O)N[C@@H](CC(N)=O)C(N)=O ({Acetyl(2-thienyl)}-W[Phe(4-Br)]RPRN-NH2) |  |
|  | Active | N=C(N)NCCC[C@H](NC(=O)[C@@H]1CCCN1C(=O)[C@H](CCCNC(=N)N)NC(=O)[C@H](Cc1csc2ccccc12)NC(=O)[C@H](Cc1c[nH]c2ccccc12)NC(=O)Cc1cccs1)C(=O)N[C@@H](CC(N)=O)C(N)=O ({Acetyl(2-thienyl)}-W[Bta]RPRN-NH2) |  |
|  | Active | N=C(N)NCCC[C@H](NC(=O)[C@@H]1CCCN1C(=O)[C@H](CCCNC(=N)N)NC(=O)[C@H](Cc1cccc(F)c1)NC(=O)[C@H](Cc1c[nH]c2ccccc12)NC(=O)Cc1cccs1)C(=O)N[C@@H](CC(N)=O)C(N)=O ({Acetyl(2-thienyl)}-W[Phe(3-F)]RPRN-NH2) | Activity [3]: Active |
| inactive |  | N=C(N)NCCC[C@H](NC(=O)[C@@H]1CCCN1C(=O)[C@H](CCCNC(=N)N)NC(=O)[C@H](Cc1ccc(C(=O)c2ccccc2)cc1)NC(=O)[C@H](Cc1c[nH]c2ccccc12)NC(=O)Cc1cccs1)C(=O)N[C@@H](CC(N)=O)C(N)=O ({Acetyl(2-thienyl)}-W[Bpa]RPRN-NH2) | Activity [4]: Active |
| inactive |  | N=C(N)NCCC[C@H](NC(=O)[C@@H]1CCCN1C(=O)[C@H](CCCNC(=N)N)NC(=O)[C@H](Cc1ccc(C(F)(F)F)cc1)NC(=O)[C@H](Cc1c[nH]c2ccccc12)NC(=O)Cc1cccs1)C(=O)N[C@@H](CC(N)=O)C(N)=O ({Acetyl(2-thienyl)}-W[Phe(4-CF3)]RPRN-NH2) | Activity [4]: Active |
| inactive |  | N=C(N)NCCC[C@H](NC(=O)[C@@H]1CCCN1C(=O)[C@H](CCCNC(=N)N)NC(=O)[C@H](Cc1cccc2ccccc12)NC(=O)[C@H](Cc1c[nH]c2ccccc12)NC(=O)Cc1cccs1)C(=O)N[C@@H](CC(N)=O)C(N)=O ({Acetyl(2-thienyl)}-W[1Nal]RPRN-NH2) |  |
|  | Active | N=C(N)NCCC[C@H](NC(=O)[C@@H]1CCCN1C(=O)[C@H](CCCNC(=N)N)NC(=O)[C@H](Cc1ccc(F)cc1)NC(=O)[C@H](Cc1c[nH]c2ccccc12)NC(=O)Cc1cccs1)C(=O)N[C@@H](CC(N)=O)C(N)=O ({Acetyl(2-thienyl)}-W[Phe(4-F)]RPRN-NH2) | MRT [5]: 11.5 min; Activity [3]: Active; clearance [6]: 3.19 mL/min; AUC at 4 h [7]: 5300 ng·h/mL |
| inactive |  | COc1ccc(C[C@H](NC(=O)[C@H](Cc2c[nH]c3ccccc23)NC(=O)Cc2cccs2)C(=O)N[C@@H](CCCNC(=N)N)C(=O)N2CCC[C@H]2C(=O)N[C@@H](CCCNC(=N)N)C(=O)N[C@@H](CC(N)=O)C(N)=O)cc1 ({Acetyl(2-thienyl)}-WY(Me)RPRN-NH2) |  |

From ChEMBL document CHEMBL4014341, “Discovery of a Human Neuromedin U Receptor 1-Selective Hexapeptide Agonist with Enhanced Serum Stability” (J Med Chem, 2017)
